Source: ChEMBL document CHEMBL3259562, “4-Alkyloxyimino derivatives of uridine-5'-triphosphate: distal modification of potent agonists as a strategy for molecular probes of P2Y2, P2Y4, and P2Y6 receptors” (J Med Chem, 2014)
The source made the active and inactive calls. The rule behind the calls is not given here.

Assays:
[1] = target: T1, P2Y purinoceptor 4 (Homo sapiens, UniProt P51582); assay: Agonist activity at human P2Y4 receptor expressed in human 1321N1 cells assessed as stimulation of [3H]inositol phosphate accumulation by liquid scintillation counting; assay type: functional, cell-based
T1 sequence (P51582 whole entry): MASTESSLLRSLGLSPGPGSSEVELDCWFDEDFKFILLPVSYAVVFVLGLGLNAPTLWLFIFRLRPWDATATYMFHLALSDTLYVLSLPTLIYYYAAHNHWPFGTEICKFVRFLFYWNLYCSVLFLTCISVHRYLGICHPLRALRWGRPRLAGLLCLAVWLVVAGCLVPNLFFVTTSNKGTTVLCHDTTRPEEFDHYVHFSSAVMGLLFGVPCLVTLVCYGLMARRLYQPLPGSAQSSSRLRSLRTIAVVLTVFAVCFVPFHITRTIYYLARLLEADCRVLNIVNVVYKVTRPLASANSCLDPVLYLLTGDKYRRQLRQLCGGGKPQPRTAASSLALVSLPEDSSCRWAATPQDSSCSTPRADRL
In short: (§1)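 Stable 1321N1 lines made by retroviral expression of each human receptor (parent cells lack P2YRs), seeded at 20000 cells/well two days ahead. Labelled 16 h with 1.0 μCi [3H]myo-inositol in serum-free, inositol-free DMEM. Agonist given in 100 mM Hepes pH 7.3/HBSS with 50 mM LiCl for 30 min at 37 °C. Stopped with ice-cold 50 mM formic acid, then neutralised. Total inositol phosphates taken off Dowex AG1-X8 and counted by scintillation.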

[2] = target: T2, P2Y purinoceptor 2 (Homo sapiens, UniProt P41231); assay: Agonist activity at human P2Y2 receptor expressed in human 1321N1 cells assessed as stimulation of [3H]inositol phosphate accumulation by liquid scintillation counting; assay type: functional, cell-based; in short: as §1
T2 sequence (P41231 whole entry): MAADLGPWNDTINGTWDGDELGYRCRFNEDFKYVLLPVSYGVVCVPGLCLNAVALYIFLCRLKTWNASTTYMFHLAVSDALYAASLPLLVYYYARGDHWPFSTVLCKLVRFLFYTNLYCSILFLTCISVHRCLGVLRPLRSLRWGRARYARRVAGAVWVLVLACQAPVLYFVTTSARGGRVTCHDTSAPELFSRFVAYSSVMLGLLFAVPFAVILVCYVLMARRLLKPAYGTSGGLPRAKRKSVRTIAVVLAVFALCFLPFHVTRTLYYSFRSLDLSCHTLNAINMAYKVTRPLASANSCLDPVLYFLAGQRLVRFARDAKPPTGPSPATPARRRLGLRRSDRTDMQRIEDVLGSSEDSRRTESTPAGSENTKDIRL

[3] = target: T3, P2Y purinoceptor 6 (Homo sapiens, UniProt Q15077); assay: Agonist activity at human P2Y6 receptor expressed in human 1321N1 cells assessed as stimulation of [3H]inositol phosphate accumulation by liquid scintillation counting; assay type: functional, cell-based; in short: as §1
T3 sequence (Q15077 whole entry): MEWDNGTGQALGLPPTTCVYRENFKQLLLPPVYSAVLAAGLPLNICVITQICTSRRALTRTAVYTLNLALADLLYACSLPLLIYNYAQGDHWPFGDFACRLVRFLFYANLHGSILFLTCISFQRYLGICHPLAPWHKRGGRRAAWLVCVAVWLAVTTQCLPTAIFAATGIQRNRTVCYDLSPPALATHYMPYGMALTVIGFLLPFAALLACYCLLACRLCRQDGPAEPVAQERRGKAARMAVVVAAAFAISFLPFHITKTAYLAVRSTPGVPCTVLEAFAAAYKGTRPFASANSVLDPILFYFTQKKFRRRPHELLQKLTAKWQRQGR

[4] = target: T2, P2Y purinoceptor 2; assay: Agonist activity at human P2Y2 receptor expressed in human 1321N1 cells by functional assay; assay type: cell-based; in short: as §1
[5] = target: T3, P2Y purinoceptor 6; assay: Agonist activity at human P2Y6 receptor expressed in human 1321N1 cells by functional assay; assay type: cell-based; in short: as §1
[6] = target: T1, P2Y purinoceptor 4; assay: Agonist activity at human P2Y4 receptor expressed in human 1321N1 cells by functional assay; assay type: cell-based; in short: as §1
[7] = target: T3, P2Y purinoceptor 6; assay: Binding affinity to human P2Y6 receptor expressed in human 1321N1 cells assessed as fluorescence intensity at 100 nM for 30 mins by flow cytometry (FCM) binding assay in presence of 10 uM MRS2578 noncompetitive antagonist; assay type: cell-based
In short: (§2)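 P2Y6R-1321N1 cells grown in DMEM with 5% FBS, used at 80% confluence. Preincubated 30 min with 100 μM α,β-methylene-ADP plus 10 μM competing ligand, then 100 nM fluorescent ligand for 20–30 min. Cells washed three times in ice-cold DPBS, detached with 0.2% EDTA and analysed by flow cytometry (FL-4 channel, 10,000 events). MFI corrected for autofluorescence and expressed relative to ligand alone (100%); n = 4, mean ± SEM.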

[8] = target: T3, P2Y purinoceptor 6; assay: Binding affinity to human P2Y6 receptor expressed in human 1321N1 cells assessed as fluorescence intensity at 100 nM for 30 mins by flow cytometry (FCM) binding assay in presence of 10 uM suramin competitive antagonist; assay type: cell-based; in short: as §2
[9] = target: T3, P2Y purinoceptor 6; assay: Binding affinity to human P2Y6 receptor expressed in human 1321N1 cells assessed as fluorescence intensity at 1 uM for 30 mins by fluorescence microscopy; assay type: cell-based
In short: (§3)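 P2Y6R-1321N1 cells on glass coverslips at 80% confluence, given fresh medium and, where stated, 10 μM noncompetitive antagonist MRS2578 for 30 min at 37 °C. Fluorescent ligand then added to 1 μM final for 30 min at 37 °C. Cells washed with ice-cold PBS, mounted and imaged by fluorescence microscopy.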

[10] = target: T3, P2Y purinoceptor 6; assay: Binding affinity to human P2Y6 receptor expressed in human 1321N1 cells assessed as fluorescence intensity at 1 uM for 30 mins by fluorescence microscopy in presence of 10 uM MRS2578 noncompetitive antagonist; assay type: cell-based; in short: as §3
[11] = target: T3, P2Y purinoceptor 6; assay: Binding affinity to human P2Y6 receptor expressed in human 1321N1 cells assessed as fluorescence intensity at 100 nM for 30 mins by flow cytometry (FCM) binding assay in presence of 10 uM MRS2179 P2Y1R-selective antagonist; assay type: cell-based; in short: as §2
[12] = target: T3, P2Y purinoceptor 6; assay: Binding affinity to human P2Y6 receptor expressed in human 1321N1 cells assessed as fluorescence intensity at 100 nM for 30 mins by flow cytometry (FCM) binding assay in presence of 10 uM P1-(uridine 5'-)-P4-(N4-methoxycytidine5'-)[…] selective dinucleotide agonist; assay type: cell-based; in short: as §2
[13] = target: T3, P2Y purinoceptor 6; assay: Binding affinity to human P2Y6 receptor expressed in human 1321N1 cells assessed as fluorescence intensity at 100 nM for 30 mins by flow cytometry (FCM) binding assay in presence of 100 uM ecto-nucleotidase inhibitor alpha, beta-methylene-adenosine 5'-diphosphate; assay type: cell-based; in short: as §2

Row | Compound | EC50 [1] | EC50 [2] | EC50 [3] | other results
1 | C#CCCNC(=O)COc1ccc(CCCO/N=c2/ccn([C@@H]3O[C@H](COP(=O)(O)OP(=O)(O)OP(=O)(O)O)[C@@H](O)[C@H]3O)c(=O)[nH]2)cc1 | 40 nM | 109 nM | 183 nM | –
2 | O=c1[nH]/c(=N\OCCOc2ccccc2)ccn1[C@@H]1O[C@H](COP(=O)(O)OP(=O)(O)OP(=O)(O)O)[C@@H](O)[C@H]1O | 430 nM | 3400 nM | 1780 nM | –
3 | O=c1[nH]/c(=N\OCCCc2cccc([N+](=O)[O-])c2)ccn1[C@@H]1O[C@H](COP(=O)(O)OP(=O)(O)OP(=O)(O)O)[C@@H](O)[C@H]1O | 95 nM | 457 nM | 9700 nM | –
4 | O=c1[nH]/c(=N\OCCCc2cccnc2)ccn1[C@@H]1O[C@H](COP(=O)(O)OP(=O)(O)OP(=O)(O)O)[C@@H](O)[C@H]1O | 300 nM | 327 nM | 2950 nM | –
5 | O=c1[nH]/c(=N\OCCCc2cccc(I)c2)ccn1[C@@H]1O[C@H](COP(=O)(O)OP(=O)(O)OP(=O)(O)O)[C@@H](O)[C@H]1O | 114 nM | 325 nM | 299 nM | –
6 | O=c1ccn([C@@H]2O[C@H](COP(=O)(O)OP(=O)(O)OP(=O)(O)OP(=O)(O)OC[C@H]3O[C@@H](n4cc/c(=N/OCCCc5ccccc5)[nH]c4=O)[C@H](O)[C@@H]3O)[C@@H](O)[C@H]2O)c(=O)[nH]1 | – | – | – | EC50 [4]: 389 nM; EC50 [5]: 332 nM; EC50 [6]: 93 nM
7 | O=c1[nH]/c(=N\OCCCc2ccc(I)cc2)ccn1[C@@H]1O[C@H](COP(=O)(O)OP(=O)(O)OP(=O)(O)O)[C@@H](O)[C@H]1O | 91 nM | 187 nM | 90 nM | –
8 | O=c1[nH]/c(=N\OCCCc2ccc([N+](=O)[O-])cc2)ccn1[C@@H]1O[C@H](COP(=O)(O)OP(=O)(O)OP(=O)(O)O)[C@@H](O)[C@H]1O | 84 nM | 458 nM | 1330 nM | –
9 | N#CC(CCO/N=c1/ccn([C@@H]2O[C@H](COP(=O)(O)OP(=O)(O)OP(=O)(O)O)[C@@H](O)[C@H]2O)c(=O)[nH]1)(c1ccccc1)c1ccccc1 | 47 nM | 934 nM | 177 nM | –
10 | O=C(CCCCCNC(=O)COc1ccc(/C=C/c2ccc3n2[B-](F)(F)[N+]2=C(c4cccs4)C=CC2=C3)cc1)NCCCn1cc(CCNC(=O)COc2ccc(CCCO/N=c3/ccn([C@@H]4O[C@H](COP(=O)(O)OP(=O)(O)OP(=O)(O)O)[C@@H](O)[C@H]4O)c(=O)[nH]3)cc2)nn1 | 70 nM | 66 nM | 23 nM | Activity [7]: inactive; Activity [8]: inactive; Activity [9]: Active; Activity [10]: Active; Activity [11]: Active; Activity [12]: inactive; Activity [13]: Active
11 | O=c1[nH]/c(=N\OCCCCc2ccccc2)ccn1[C@@H]1O[C@H](COP(=O)(O)OP(=O)(O)OP(=O)(O)O)[C@@H](O)[C@H]1O | 54 nM | 214 nM | 251 nM | –
12 | O=c1[nH]/c(=N\OCCCc2ccc3ccccc3c2)ccn1[C@@H]1O[C@H](COP(=O)(O)OP(=O)(O)OP(=O)(O)O)[C@@H](O)[C@H]1O | 128 nM | 139 nM | 90 nM | –
13 | O=c1[nH]/c(=N\OCCCc2ccncc2)ccn1[C@@H]1O[C@H](COP(=O)(O)OP(=O)(O)OP(=O)(O)O)[C@@H](O)[C@H]1O | 250 nM | 285 nM | 4280 nM | –
14 | O=c1[nH]/c(=N\OCCCc2ccc(Br)cc2)ccn1[C@@H]1O[C@H](COP(=O)(O)OP(=O)(O)OP(=O)(O)O)[C@@H](O)[C@H]1O | 141 nM | 350 nM | 225 nM | –
15 | O=c1[nH]/c(=N\OCCCc2cccc(F)c2)ccn1[C@@H]1O[C@H](COP(=O)(O)OP(=O)(O)OP(=O)(O)O)[C@@H](O)[C@H]1O | 100 nM | 190 nM | 539 nM | –
16 | O=c1[nH]/c(=N\OCCCc2ccc(F)cc2)ccn1[C@@H]1O[C@H](COP(=O)(O)OP(=O)(O)OP(=O)(O)O)[C@@H](O)[C@H]1O | 105 nM | 547 nM | 1210 nM | –
17 | C#CCCCO/N=c1/ccn([C@@H]2O[C@H](COP(=O)(O)OP(=O)(O)OP(=O)(O)O)[C@@H](O)[C@H]2O)c(=O)[nH]1 | 410 nM | 168 nM | 3000 nM | –
18 | COc1ccc(CCCO/N=c2/ccn([C@@H]3O[C@H](COP(=O)(O)OP(=O)(O)OP(=O)(O)O)[C@@H](O)[C@H]3O)c(=O)[nH]2)cc1 | 23 nM | 47 nM | 277 nM | –
19 | O=c1[nH]/c(=N\OCCCc2ccccc2)ccn1[C@@H]1O[C@H](COP(=O)(O)OP(=O)(O)OP(=O)(O)OP(=O)(O)OC[C@H]2O[C@@H](n3cc/c(=N/OCCCc4ccccc4)[nH]c3=O)[C@H](O)[C@@H]2O)[C@@H](O)[C@H]1O | – | – | – | EC50 [4]: > 10000 nM; EC50 [5]: > 10000 nM; EC50 [6]: 1330 nM
20 | O=C(O)CCCO/N=c1/ccn([C@@H]2O[C@H](COP(=O)(O)OP(=O)(O)OP(=O)(O)O)[C@@H](O)[C@H]2O)c(=O)[nH]1 | 470 nM | 299 nM | 697 nM | –
21 | O=c1[nH]/c(=N\OCCCc2ccsc2)ccn1[C@@H]1O[C@H](COP(=O)(O)OP(=O)(O)OP(=O)(O)O)[C@@H](O)[C@H]1O | 20 nM | 103 nM | 164 nM | –
22 | N=c1ccc2c(-c3ccc(C(=O)NCCCCCCn4cc(CCNC(=O)COc5ccc(CCCO/N=c6/ccn([C@@H]7O[C@H](COP(=O)(O)OP(=O)(O)OP(=O)(O)O)[C@@H](O)[C@H]7O)c(=O)[nH]6)cc5)nn4)cc3C(=O)O)c3ccc(N)c(S(=O)(=O)O)c3oc-2c1S(=O)(=O)O | 200 nM | 577 nM | 334 nM | –
